Active and inactive are the calls of the source. No cut-off for these calls is given here.
Assays:
[1] = tested on: HEK-293T; test: Toxicity in HEK293T cells assessed as reduction in cell viability up to 20 uM incubated for 3 days by CCK8 assay; assay type: cell-based; conditions: human, 72 h
Summary of the method: (§1)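 Cells seeded 1×10^4 per well in triplicate, treated after 24 h with serial dilutions from 20 μM for 3 days; CCK-8 (WST-8) added, 4 h at 37 °C, absorbance at 450 nm; mean ± SD of three replicate experiments.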

[2] = target: T1, Protein arginine N-methyltransferase 1 (Homo sapiens, UniProt Q99873); test: Inhibition of PRMT1 in human MCF7 cells assessed as reduction in H4R3me2a levels incubated for 2 days by fluorescence based assay; assay type: cell-based
Summary of the method: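 MCF7 cells with endogenous PRMT1 were treated with compound for 2 days, with MS023 (1 μM) as positive control. The H4R3me2a fluorescence signal was normalized to H4 and fitted nonlinearly to give IC50.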

[3] = target: Histone-lysine N-methyltransferase ASH1L (Homo sapiens) (UniProt Q9NR48); test: Inhibition of ASH1L (unknown origin) at 10 uM using [3H-SAM] and nucleosome as substrate incubated for 1 hr by scintillation proximity assay
Summary of the method: (§2)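 Panel of 33 methyltransferases (22 PKMTs, 3 DNMTs, 8 PRMTs), each tested at 10 and 50 μM compound. Activity was read as ³H-methyl transfer from ³H-SAM in a radiometric assay done as previously described.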

[4] = target: T1, Protein arginine N-methyltransferase 1; test: Inhibition of human PRMT1 using [3H]SAM as donor and [3H]methylated biotin-labeled peptide as substrate by scintillation proximity assay
Target sequence in this assay (Q99873 whole entry): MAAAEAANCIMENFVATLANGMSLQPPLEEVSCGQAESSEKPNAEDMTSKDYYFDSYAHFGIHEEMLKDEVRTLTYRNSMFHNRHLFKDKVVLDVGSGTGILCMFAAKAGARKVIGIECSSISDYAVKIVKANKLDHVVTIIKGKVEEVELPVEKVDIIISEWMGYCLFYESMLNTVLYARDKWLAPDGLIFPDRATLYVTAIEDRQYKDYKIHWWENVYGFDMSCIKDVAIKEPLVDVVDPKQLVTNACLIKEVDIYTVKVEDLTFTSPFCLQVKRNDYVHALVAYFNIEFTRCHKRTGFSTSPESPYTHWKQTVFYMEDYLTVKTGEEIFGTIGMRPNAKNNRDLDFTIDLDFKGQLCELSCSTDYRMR

[5] = tested on: MCF7; test: Toxicity in human MCF7 cells assessed as reduction in cell viability up to 20 uM incubated for 3 days by CCK8 assay; assay type: cell-based; conditions: mcf7, 72 h; summary of the method: as §1
[6] = target: Histone-lysine N-methyltransferase EHMT2 (Homo sapiens) (UniProt Q96KQ7); test: Inhibition of G9a (unknown origin) assessed as reduction in incorporation of [3H]-labeled methyl group into biotinylated substrate using [3H-SAM] at 10 uM incubated for 1 hr by scintillation proximity assay; summary of the method: as §2
Chain of Histone-lysine N-methyltransferase EHMT2 (Homo sapiens) (Q96KQ7 whole entry): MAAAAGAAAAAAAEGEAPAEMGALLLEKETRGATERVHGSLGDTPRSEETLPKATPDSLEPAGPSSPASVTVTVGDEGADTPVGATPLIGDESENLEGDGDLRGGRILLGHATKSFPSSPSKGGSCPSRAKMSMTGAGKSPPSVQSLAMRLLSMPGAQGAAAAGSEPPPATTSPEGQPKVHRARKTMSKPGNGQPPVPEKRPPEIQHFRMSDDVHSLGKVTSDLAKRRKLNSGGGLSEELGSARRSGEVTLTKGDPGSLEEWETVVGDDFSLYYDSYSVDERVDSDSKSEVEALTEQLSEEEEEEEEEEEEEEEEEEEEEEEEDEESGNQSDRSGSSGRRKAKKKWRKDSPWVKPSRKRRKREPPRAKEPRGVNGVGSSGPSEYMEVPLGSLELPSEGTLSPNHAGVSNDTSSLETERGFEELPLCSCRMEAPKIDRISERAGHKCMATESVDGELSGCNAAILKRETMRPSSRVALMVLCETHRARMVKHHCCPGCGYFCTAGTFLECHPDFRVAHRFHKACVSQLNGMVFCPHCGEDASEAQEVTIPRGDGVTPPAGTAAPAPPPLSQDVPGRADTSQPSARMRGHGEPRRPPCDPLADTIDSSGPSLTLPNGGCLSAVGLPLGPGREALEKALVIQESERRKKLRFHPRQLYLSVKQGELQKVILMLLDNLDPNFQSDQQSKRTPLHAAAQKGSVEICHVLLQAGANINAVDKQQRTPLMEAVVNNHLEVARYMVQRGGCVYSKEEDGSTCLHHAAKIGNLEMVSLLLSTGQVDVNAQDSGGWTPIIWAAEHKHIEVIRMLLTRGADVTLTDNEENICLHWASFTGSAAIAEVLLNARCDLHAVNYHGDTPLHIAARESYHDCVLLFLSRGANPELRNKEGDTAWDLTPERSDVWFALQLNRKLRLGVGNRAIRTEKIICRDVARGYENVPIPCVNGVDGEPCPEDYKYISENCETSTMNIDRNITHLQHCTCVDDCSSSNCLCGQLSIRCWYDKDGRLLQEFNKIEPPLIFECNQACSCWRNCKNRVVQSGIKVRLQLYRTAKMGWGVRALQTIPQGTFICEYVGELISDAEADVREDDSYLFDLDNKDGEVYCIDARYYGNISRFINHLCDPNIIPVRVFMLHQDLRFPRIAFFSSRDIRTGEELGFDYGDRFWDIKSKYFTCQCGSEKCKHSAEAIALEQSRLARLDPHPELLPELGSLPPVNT

[7] = species: Homo sapiens; test: Selectivity index, ratio of IC50 for human PRMT3 to IC50 for human PRMT6
[8] = species: Homo sapiens; test: Selectivity index, ratio of IC50 for human PRMT4 to IC50 for human PRMT6
[9] = target: T2, Protein arginine N-methyltransferase 8 (Homo sapiens, UniProt Q9NR22); test: Inhibition of PRMT8 (unknown origin) assessed as reduction in incorporation of [3H]-labeled methyl group into biotinylated substrate using [3H-SAM] at 10 uM incubated for 1 hr by scintillation proximity assay; summary of the method: as §2
Target sequence in this assay (Q9NR22 2-394 limits assumed): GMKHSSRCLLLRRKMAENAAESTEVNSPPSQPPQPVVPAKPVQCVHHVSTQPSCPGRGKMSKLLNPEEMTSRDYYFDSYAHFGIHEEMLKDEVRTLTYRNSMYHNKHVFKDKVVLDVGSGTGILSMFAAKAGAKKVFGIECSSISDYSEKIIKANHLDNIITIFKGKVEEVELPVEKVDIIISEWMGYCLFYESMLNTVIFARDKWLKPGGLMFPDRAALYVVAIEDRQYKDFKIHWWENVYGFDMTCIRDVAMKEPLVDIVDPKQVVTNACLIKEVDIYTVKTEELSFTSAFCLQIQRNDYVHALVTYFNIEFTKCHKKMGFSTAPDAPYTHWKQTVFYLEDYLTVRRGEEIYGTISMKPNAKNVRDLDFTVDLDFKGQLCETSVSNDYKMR

[10] = tested on: PNT2; test: Toxicity in human PNT2 cells assessed as reduction in cell viability up to 20 uM incubated for 3 days by CCK8 assay; assay type: cell-based; conditions: pnt2, 72 h; summary of the method: as §1
[11] = target: T3, Protein arginine N-methyltransferase 3 (Homo sapiens, UniProt O60678); test: Inhibition of PRMT3 (unknown origin) assessed as reduction in incorporation of [3H]-labeled methyl group into biotinylated substrate using [3H-SAM] at 10 uM incubated for 1 hr by scintillation proximity assay; summary of the method: as §2
T3 sequence (O60678 2-531 limits assumed): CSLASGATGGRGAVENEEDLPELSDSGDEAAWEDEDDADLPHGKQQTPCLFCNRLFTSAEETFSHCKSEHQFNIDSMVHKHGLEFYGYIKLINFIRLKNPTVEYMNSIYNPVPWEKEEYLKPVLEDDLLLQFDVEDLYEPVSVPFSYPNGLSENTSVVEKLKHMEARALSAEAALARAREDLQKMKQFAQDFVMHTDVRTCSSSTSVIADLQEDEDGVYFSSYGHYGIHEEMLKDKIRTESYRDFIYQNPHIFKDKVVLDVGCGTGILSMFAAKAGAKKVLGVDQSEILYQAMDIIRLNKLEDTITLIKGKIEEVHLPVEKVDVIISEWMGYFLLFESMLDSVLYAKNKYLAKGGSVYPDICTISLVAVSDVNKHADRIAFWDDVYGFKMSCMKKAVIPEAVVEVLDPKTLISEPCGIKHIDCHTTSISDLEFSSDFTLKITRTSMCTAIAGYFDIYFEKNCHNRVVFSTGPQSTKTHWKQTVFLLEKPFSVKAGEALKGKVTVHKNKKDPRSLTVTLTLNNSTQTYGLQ

[12] = target: T2, Protein arginine N-methyltransferase 8; test: Inhibition of human PRMT8 using [3H]SAM as donor and [3H]methylated biotin-labeled peptide as substrate by scintillation proximity assay
Summary of the method: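 Radiometric SPA: ³H-methyl transfer from ³H-SAM to biotin-labeled peptide, captured on streptavidin/scintillant-coated plate, counts per minute read; substrate and cofactor each at their Km for the enzyme; compound titrated; IC50 from triplicate determinations, mean ± SD.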
Target sequence in this assay (Q9NR22 whole entry): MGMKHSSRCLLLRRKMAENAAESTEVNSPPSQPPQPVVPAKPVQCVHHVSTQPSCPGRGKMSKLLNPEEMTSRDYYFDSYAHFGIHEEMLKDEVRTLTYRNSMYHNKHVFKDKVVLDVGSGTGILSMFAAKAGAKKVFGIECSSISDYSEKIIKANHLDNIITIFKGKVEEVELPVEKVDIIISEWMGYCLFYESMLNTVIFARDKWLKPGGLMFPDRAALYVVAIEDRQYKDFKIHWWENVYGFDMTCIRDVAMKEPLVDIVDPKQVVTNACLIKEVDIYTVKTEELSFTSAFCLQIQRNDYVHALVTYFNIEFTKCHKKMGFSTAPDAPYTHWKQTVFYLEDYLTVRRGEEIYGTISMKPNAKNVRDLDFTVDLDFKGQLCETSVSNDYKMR

[13] = target: N-lysine methyltransferase KMT5A (Homo sapiens) (UniProt Q9NQR1); test: Inhibition of SETD8 (unknown origin) assessed as reduction in incorporation of [3H]-labeled methyl group into biotinylated substrate using [3H-SAM] at 10 uM incubated for 1 hr by scintillation proximity assay; summary of the method: as §2
Chain of N-lysine methyltransferase KMT5A (Homo sapiens) (Q9NQR1 whole entry): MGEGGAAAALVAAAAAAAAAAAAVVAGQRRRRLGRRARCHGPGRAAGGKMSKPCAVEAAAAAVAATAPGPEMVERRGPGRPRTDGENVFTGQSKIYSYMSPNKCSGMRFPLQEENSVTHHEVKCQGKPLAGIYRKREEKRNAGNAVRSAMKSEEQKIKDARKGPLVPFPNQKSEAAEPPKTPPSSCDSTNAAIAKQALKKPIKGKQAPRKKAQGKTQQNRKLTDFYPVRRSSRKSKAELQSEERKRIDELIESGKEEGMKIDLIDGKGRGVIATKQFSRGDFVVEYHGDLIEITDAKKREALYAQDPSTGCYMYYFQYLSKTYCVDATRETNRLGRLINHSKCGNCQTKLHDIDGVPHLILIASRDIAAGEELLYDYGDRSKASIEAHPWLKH

[14] = target: T4, Histone-arginine methyltransferase CARM1 (Homo sapiens, UniProt Q86X55); test: Inhibition of human PRMT4 using [3H]SAM as donor and [3H]methylated biotin-labeled peptide as substrate by scintillation proximity assay
T4 sequence (Q86X55 whole entry): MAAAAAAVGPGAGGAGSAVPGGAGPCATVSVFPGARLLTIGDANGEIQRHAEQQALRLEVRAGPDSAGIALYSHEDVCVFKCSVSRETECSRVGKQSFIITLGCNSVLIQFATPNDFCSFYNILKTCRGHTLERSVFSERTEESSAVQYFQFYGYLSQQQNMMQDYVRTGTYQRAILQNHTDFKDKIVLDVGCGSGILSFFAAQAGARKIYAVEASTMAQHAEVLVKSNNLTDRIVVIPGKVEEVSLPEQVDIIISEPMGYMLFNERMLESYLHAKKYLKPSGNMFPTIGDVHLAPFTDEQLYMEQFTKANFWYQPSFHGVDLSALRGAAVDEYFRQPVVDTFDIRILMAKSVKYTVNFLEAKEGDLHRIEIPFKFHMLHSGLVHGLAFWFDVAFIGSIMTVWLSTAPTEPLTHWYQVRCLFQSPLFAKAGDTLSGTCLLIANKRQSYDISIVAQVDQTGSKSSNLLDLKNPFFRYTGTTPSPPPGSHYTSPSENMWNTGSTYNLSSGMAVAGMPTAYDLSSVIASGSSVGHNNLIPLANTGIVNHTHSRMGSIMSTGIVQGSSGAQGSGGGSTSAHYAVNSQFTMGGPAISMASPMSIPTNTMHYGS
Summary of the method: (§3)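 Compound titrated into the reaction; 1 h enzyme–compound preincubation stated for PRMT6. Methylated peptide captured on streptavidin/scintillant-coated plates and counted (cpm). IC50 from concentration–response, triplicate, mean ± SD.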

[15] = target: T3, Protein arginine N-methyltransferase 3; test: Inhibition of PRMT3 (unknown origin) assessed as reduction in incorporation of [3H]-labeled methyl group into biotinylated substrate using [3H-SAM] at 50 uM incubated for 1 hr by scintillation proximity assay relative to control; summary of the method: as §2
[16] = target: T5, Histone-arginine methyltransferase CARM1 (Homo sapiens) (UniProt Q86X55); test: Inhibition of PRMT4 (unknown origin) assessed as reduction in incorporation of [3H]-labeled methyl group into biotinylated substrate using [3H-SAM] at 10 uM incubated for 1 hr by scintillation proximity assay; summary of the method: as §2
T5 sequence (whole entry): T4 sequence (Q86X55 whole entry)

[17] = target: T5, Histone-arginine methyltransferase CARM1 (Homo sapiens); test: Inhibition of PRMT4 (unknown origin) assessed as reduction in incorporation of [3H]-labeled methyl group into biotinylated substrate using [3H-SAM] at 50 uM incubated for 1 hr by scintillation proximity assay relative to control; summary of the method: as §2
[18] = target: RNA 5'-monophosphate methyltransferase (Homo sapiens) (UniProt Q7Z5W3); test: Inhibition of BCDIN3D (unknown origin) assessed as reduction in incorporation of [3H]-labeled methyl group into biotinylated substrate using [3H-SAM] at 10 uM incubated for 1 hr by scintillation proximity assay
Chain of RNA 5'-monophosphate methyltransferase (Homo sapiens) (Q7Z5W3 whole entry): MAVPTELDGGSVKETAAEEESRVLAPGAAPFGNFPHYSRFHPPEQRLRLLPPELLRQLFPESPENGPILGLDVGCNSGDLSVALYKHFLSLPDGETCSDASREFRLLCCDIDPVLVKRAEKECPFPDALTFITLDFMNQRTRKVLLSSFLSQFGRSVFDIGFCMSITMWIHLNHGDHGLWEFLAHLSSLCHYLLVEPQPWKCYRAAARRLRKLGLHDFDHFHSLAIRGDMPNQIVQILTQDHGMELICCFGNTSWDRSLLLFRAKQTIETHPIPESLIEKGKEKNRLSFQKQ

[19] = target: Histone-lysine N-methyltransferase SUV39H2 (Homo sapiens) (UniProt Q9H5I1); test: Inhibition of SUV39H2 (unknown origin) assessed as reduction in incorporation of [3H]-labeled methyl group into biotinylated substrate using [3H-SAM] at 10 uM incubated for 1 hr by scintillation proximity assay
Chain of Histone-lysine N-methyltransferase SUV39H2 (Homo sapiens) (Q9H5I1 whole entry): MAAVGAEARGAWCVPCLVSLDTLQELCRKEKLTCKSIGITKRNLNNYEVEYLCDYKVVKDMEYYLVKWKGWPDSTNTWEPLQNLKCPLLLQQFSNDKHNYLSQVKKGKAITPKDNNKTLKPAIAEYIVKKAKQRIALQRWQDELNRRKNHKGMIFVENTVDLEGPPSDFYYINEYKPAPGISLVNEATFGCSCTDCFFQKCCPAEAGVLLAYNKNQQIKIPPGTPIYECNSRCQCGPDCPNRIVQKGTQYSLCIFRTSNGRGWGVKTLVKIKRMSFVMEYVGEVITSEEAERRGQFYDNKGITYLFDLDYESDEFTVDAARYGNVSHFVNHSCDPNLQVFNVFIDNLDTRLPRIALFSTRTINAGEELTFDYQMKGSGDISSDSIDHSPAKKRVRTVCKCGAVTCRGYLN

[20] = target: Protein arginine N-methyltransferase 6 (Homo sapiens, UniProt Q96LA8); test: Inhibition of human PRMT6 using [3H]SAM as donor and [3H]methylated biotin-labeled peptide as substrate by scintillation proximity assay; summary of the method: as §3
Chain of Protein arginine N-methyltransferase 6 (Q96LA8 whole entry): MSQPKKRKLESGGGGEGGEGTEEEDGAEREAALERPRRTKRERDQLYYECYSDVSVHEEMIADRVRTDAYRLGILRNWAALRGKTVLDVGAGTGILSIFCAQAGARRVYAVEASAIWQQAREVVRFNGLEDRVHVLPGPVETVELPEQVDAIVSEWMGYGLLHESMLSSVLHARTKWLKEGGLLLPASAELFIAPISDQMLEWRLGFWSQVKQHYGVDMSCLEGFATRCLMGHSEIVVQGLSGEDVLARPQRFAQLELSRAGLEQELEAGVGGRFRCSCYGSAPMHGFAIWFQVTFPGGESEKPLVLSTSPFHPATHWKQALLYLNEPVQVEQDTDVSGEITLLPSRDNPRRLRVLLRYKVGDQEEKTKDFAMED

For `C=CC(=O)Nc1cccc(-c2c[nH]cc2CN(C)CCN)c1`, the Activity [1] was “Non-Toxic”, the IC50 [2] was 5600 nM and the inhibition [2] was “Dose-dependent effect”. The inhibition [3] was “inactive”, the IC50 [4] was 100 nM and the Activity [5] was “Non-Toxic”. The inhibition [6] was “inactive”, the Ratio IC50 [7] was 167 and the Ratio IC50 [8] was 27. The inhibition [9] was over 90%, the Activity [10] was “Non-Toxic” and the inhibition [11] was over 90%. The IC50 [12] was 110 nM, the inhibition [13] was “inactive” and the IC50 [14] was 480 nM. The inhibition [15] was over 50%, the inhibition [16] was over 90% and the inhibition [17] was over 50%. For the same compound, the inhibition [18] was “inactive”, the inhibition [19] was “inactive” and the IC50 ([20]; read-out: IC50) was 18 nM. For the same compound, the IC50 ([20]; read-out: pIC50 (converted)) was 15.8 nM.

From ChEMBL document CHEMBL4342528, “Discovery of a First-in-Class Protein Arginine Methyltransferase 6 (PRMT6) Covalent Inhibitor” (J Med Chem, 2020)
